In ChEMBL document CHEMBL1208674, “Synthesis and anti-mycobacterial evaluation of some pyrazine-2-carboxylic acid hydrazide derivatives” (Eur J Med Chem, 2010) one finds CC50, IC50 and IC90 data, which are given here for 13 compounds.

One may read the CC50 as the concentration that lowers cell viability or growth by half. What is called IC50 is the concentration at which inhibition is half-maximal. The IC90 is the concentration needed for an effect of 90%.

In brackets after ≈: the same amount, converted by molar mass.

Data set [1] can be described thus: Cytotoxicity against african green monkey Vero cells after 72 hrs by Cell titer Glo assay. The data set is classed as cell-based. The following applies: chlorocebus sabaeus. Summed up: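 VERO cells exposed to compounds for 72 h, run in parallel with the M. tuberculosis dose-response assay. Viability read by ATP-based luminescence (Cell Titer-Glo). CC50 taken from the dose-response curve by curve fitting.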
Background: Cellular ATP, detected with luciferase, serves as a proxy for viable cell number.

Data set [2] has as its system Mycobacterium tuberculosis. Briefly: Antimycobacterial activity against Mycobacterium tuberculosis H37Rv by microplate Alamar blue assay. The class given is functional, organism-based. Summed up: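 M. tuberculosis H37Rv (ATCC 27294) grown in BACTEC 12B medium, broth microdilution read by Alamar Blue (MABA). Ten 2-fold dilutions, typically 100 to 0.19 µg/mL. IC90 = concentration giving 90% fluorescence reduction relative to controls; IC50 at 50%. Both taken from dose-response curve by curve fitting. Run alongside a parallel VERO cytotoxicity assay.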

With `O=C(N/N=C/c1ccc(Cl)cc1)c1cnccn1`, the cytotoxic concentration (CC50) at 72 h in data set [1] is over 30 µg/mL. Further, in data set [2], the half-inhibitory concentration (IC50) is over 100 µg/mL and the 90% effect concentration (IC90) is over 100 µg/mL.

As for `NNC(=O)c1cnccn1` [PYRAZINE CARBOXYLIC ACID HYDRAZIDE], the CC50 at 72 h in data set [1] is over 30 µg/mL. In data set [2], this compound had an IC50 of over 100 µg/mL and an IC90 of over 100 µg/mL.

In the case of `O=C(N/N=C/c1ccc(O)cc1)c1cnccn1`, the half-maximal cytotoxic concentration (CC50) at 72 h in data set [1] was over 30 µg/mL. In data set [2], the IC50 is over 100 µg/mL and the IC90 was over 100 µg/mL.

`COc1ccc(/C(C)=N/NC(=O)c2cnccn2)cc1` gave a half-maximal cytotoxic concentration (CC50) at 72 h in data set [1] of over 30 µg/mL. In data set [2], this compound showed an IC50 of over 100 µg/mL and an IC90 of over 100 µg/mL.

In turn, `O=C(N/N=C/c1ccccc1O)c1cnccn1` showed a cytotoxic concentration (CC50) at 72 h in data set [1] of 11.4 µg/mL (≈ 47.2 µM). In data set [2], this compound came in with an IC50 of over 100 µg/mL and an IC90 of over 100 µg/mL.

For `C/C(=N\NC(=O)c1cnccn1)c1ccc(Br)cc1`, the half-maximal cytotoxic concentration (CC50) at 72 h in data set [1] was over 30 µg/mL. In data set [2], this compound displayed an IC50 of over 100 µg/mL and an IC90 of over 100 µg/mL.

In data set [1], `O=C(N/N=C/c1cccc(O)c1)c1cnccn1` yielded a CC50 at 72 h of over 30 µg/mL. Further, in data set [2], the half-inhibitory concentration (IC50) was over 100 µg/mL and the IC90 was over 100 µg/mL.

`CCNC(=S)NNC(=O)c1cnccn1` had a CC50 at 72 h in data set [1] of 29.8 µg/mL (≈ 132 µM). In data set [2], this compound returned an IC50 of 11.4 µg/mL (≈ 50.5 µM) and a 90% effect concentration (IC90) of 16.9 µg/mL (≈ 74.9 µM).

Regarding `COc1cc(/C=N/NC(=O)c2cnccn2)ccc1O`, the cytotoxic concentration (CC50) at 72 h in data set [1] is over 30 µg/mL. In data set [2], the IC50 is over 100 µg/mL and the 90% effect concentration (IC90) is over 100 µg/mL.

`Cc1ccc2nc(Cl)c(/C=N/NC(=O)c3cnccn3)cc2c1` had a CC50 at 72 h in data set [1] of over 30 µg/mL. In data set [2], the IC50 is over 100 µg/mL and the 90% effect concentration (IC90) is over 100 µg/mL.

`COc1ccc(/C=N/NC(=O)c2cnccn2)cc1` had a half-maximal cytotoxic concentration (CC50) at 72 h in data set [1] of over 30 µg/mL. For the same compound, in data set [2], the IC50 was over 100 µg/mL and the 90% effect concentration (IC90) was over 100 µg/mL.

On to `COc1ccc2nc(Cl)c(/C=N/NC(=O)c3cnccn3)cc2c1`, for which the CC50 at 72 h in data set [1] was 5.37 µg/mL (≈ 15.7 µM). In data set [2], this compound displayed a half-inhibitory concentration (IC50) of over 100 µg/mL and a concentration for an effect of 90% (IC90) of over 100 µg/mL.

`Nc1cccc(/C=N/NC(=O)c2cnccn2)c1`: the half-maximal cytotoxic concentration (CC50) at 72 h in data set [1] was over 30 µg/mL. In data set [2], the IC50 is over 100 µg/mL and the 90% effect concentration (IC90) is over 100 µg/mL.
